Measured values reported in ChEMBL document CHEMBL1949561, “Synthesis and triplex-forming ability of oligonucleotides bearing 1-substituted 1H-1,2,3-triazole nucleobases” (Bioorg Med Chem, 2011).

Legend:
Assay type in all cases: nucleic-acid assay
Nucleic Acid [1] = test: Binding affinity to5'-GCTAAAAAGACAGAGAGATCG-3'/5'- CGATCTCTCTGTCTTTTTAGC-3' double stranded DNA assessed as melting temperature at 1.5 uM in sodium phosphate buffer at pH 7 by UV spectrophotometric analysis
Summary of the method: (§1)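 UV melting of triplexes between each modified TFO and the 21-bp duplex target, in 7 mM sodium phosphate buffer (pH 7.0), 140 mM KCl and 10 mM MgCl₂. Each oligonucleotide at 1.5 µM final. Absorbance followed at 260 nm from 5 °C to 85 °C, scanned at 0.5 °C/min, to give Tm.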

Nucleic Acid [2] = test: Binding affinity to 5'-GCTAAAAAGATAGAGAGATCG-3'/5'- CGATCTCTCTATCTTTTTAGC-3' double stranded DNA assessed as melting temperature at 1.5 uM in sodium phosphate buffer at pH 7 by UV spectrophotometric analysis; summary of the method: as §1
Nucleic Acid [3] = test: Binding affinity to 5'-GCTAAAAAGAGAGAGAGATCG-3'/5'- CGATCTCTCTCTCTTTTTAGC-3' double stranded DNA assessed as melting temperature at 1.5 uM in sodium phosphate buffer at pH 7 by UV spectrophotometric analysis; summary of the method: as §1
Nucleic Acid [4] = test: Binding affinity to 5'-GCTAAAAAGAAAGAGAGATCG-3'/5'- CGATCTCTCTTTCTTTTTAGC-3' double stranded DNA assessed as melting temperature at 1.5 uM in sodium phosphate buffer at pH 7 by UV spectrophotometric analysis; summary of the method: as §1
Nucleic Acid [5] = test: Binding affinity to 5'-GCTAAAAAGACAGAGAGATCG-3'/5'- CGATCTCTCTGTCTTTTTAGC-3' double stranded DNA assessed as melting temperature at 1.9 uM in sodium cacodylate buffer at pH 6.8 by UV spectrophotometric analysis
Summary of the method: (§2)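 Each oligonucleotide at 1.9 µM final. Absorbance at 260 nm recorded from 5 °C to 85 °C at 0.5 °C/min; Tm taken from the melting profile.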

Nucleic Acid [6] = test: Binding affinity to 5'-GCTAAAAAGATAGAGAGATCG-3'/5'- CGATCTCTCTATCTTTTTAGC-3' double stranded DNA assessed as melting temperature at 1.9 uM in sodium cacodylate buffer at pH 6.8 by UV spectrophotometric analysis; summary of the method: as §2
Nucleic Acid [7] = test: Binding affinity to 5'-GCTAAAAAGAGAGAGAGATCG-3'/5'- CGATCTCTCTCTCTTTTTAGC-3' double stranded DNA assessed as melting temperature at 1.9 uM in sodium cacodylate buffer at pH 6.8 by UV spectrophotometric analysis; summary of the method: as §2
Nucleic Acid [8] = test: Binding affinity to 5'-GCTAAAAAGAAAGAGAGATCG-3'/5'- CGATCTCTCTTTCTTTTTAGC-3' double stranded DNA assessed as melting temperature at 1.9 uM in sodium cacodylate buffer at pH 6.8 by UV spectrophotometric analysis; summary of the method: as §2
Nucleic Acid [9] = test: Binding affinity to 5'-GCTAAAAAGACAGAGAGATCG-3'/5'- CGATCTCTCTGTCTTTTTAGC-3' double stranded DNA assessed as change in melting temperature at 1.5 uM in sodium phosphate buffer at pH 7 by UV spectrophotometric analysis

Tm (Nucleic Acid [1]) [°C]	Tm (Nucleic Acid [2]) [°C]	Tm (Nucleic Acid [3]) [°C]	Tm (Nucleic Acid [4]) [°C]	Tm (Nucleic Acid [5]) [°C]	Tm (Nucleic Acid [6]) [°C]	Tm (Nucleic Acid [7]) [°C]	Tm (Nucleic Acid [8]) [°C]	ΔTm (Nucleic Acid [9]) [°C]	Compound
24	13	13	12	29	18	17	18	11	Cc1cn([C@H]2C[C@H](OP(=O)(O)OC[C@H]3O[C@@H](n4cc(C)c(=O)[nH]c4=O)C[C@@H]3OP(=O)(O)OC[C@H]3O[C@@H](n4cc(C)c(N)nc4=O)C[C@@H]3OP(=O)(O)OC[C@H]3O[C@@H](n4cc(C)c(=O)[nH]c4=O)C[C@@H]3OP(=O)(O)OC[C@H]3O[C@@H](n4cc(C)c(N)nc4=O)C[C@@H]3OP(=O)(O)OC[C@H]3O[C@@H](n4cc(C)c(=O)[nH]c4=O)C[C@@H]3OP(=O)(O)OC[C@H]3O[C@@H](c4cn(-c5ccc(NC(N)=O)cc5)nn4)C[C@@H]3OP(=O)(O)OC[C@H]3O[C@@H](n4cc(C)c(=O)[nH]c4=O)C[C@@H]3OP(=O)(O)OC[C@H]3O[C@@H](n4cc(C)c(N)nc4=O)C[C@@H]3OP(=O)(O)OC[C@H]3O[C@@H](n4cc(C)c(=O)[nH]c4=O)C[C@@H]3OP(=O)(O)OC[C@H]3O[C@@H](n4cc(C)c(=O)[nH]c4=O)C[C@@H]3OP(=O)(O)OC[C@H]3O[C@@H](n4cc(C)c(=O)[nH]c4=O)C[C@@H]3OP(=O)(O)OC[C@H]3O[C@@H](n4cc(C)c(=O)[nH]c4=O)C[C@@H]3OP(=O)(O)OC[C@H]3O[C@@H](n4cc(C)c(=O)[nH]c4=O)C[C@@H]3O)[C@@H](COP(=O)(O)O[C@H]3C[C@H](n4cc(C)c(=O)[nH]c4=O)O[C@@H]3CO)O2)c(=O)nc1N
25	17	< 10	< 10	29	23	17	19	8	Cc1cn([C@H]2C[C@H](OP(=O)(O)OC[C@H]3O[C@@H](n4cc(C)c(=O)[nH]c4=O)C[C@@H]3OP(=O)(O)OC[C@H]3O[C@@H](n4cc(C)c(N)nc4=O)C[C@@H]3OP(=O)(O)OC[C@H]3O[C@@H](n4cc(C)c(=O)[nH]c4=O)C[C@@H]3OP(=O)(O)OC[C@H]3O[C@@H](n4cc(C)c(N)nc4=O)C[C@@H]3OP(=O)(O)OC[C@H]3O[C@@H](n4cc(C)c(=O)[nH]c4=O)C[C@@H]3OP(=O)(O)OC[C@H]3O[C@@H](c4cn(-c5ccccc5)nn4)C[C@@H]3OP(=O)(O)OC[C@H]3O[C@@H](n4cc(C)c(=O)[nH]c4=O)C[C@@H]3OP(=O)(O)OC[C@H]3O[C@@H](n4cc(C)c(N)nc4=O)C[C@@H]3OP(=O)(O)OC[C@H]3O[C@@H](n4cc(C)c(=O)[nH]c4=O)C[C@@H]3OP(=O)(O)OC[C@H]3O[C@@H](n4cc(C)c(=O)[nH]c4=O)C[C@@H]3OP(=O)(O)OC[C@H]3O[C@@H](n4cc(C)c(=O)[nH]c4=O)C[C@@H]3OP(=O)(O)OC[C@H]3O[C@@H](n4cc(C)c(=O)[nH]c4=O)C[C@@H]3OP(=O)(O)OC[C@H]3O[C@@H](n4cc(C)c(=O)[nH]c4=O)C[C@@H]3O)[C@@H](COP(=O)(O)O[C@H]3C[C@H](n4cc(C)c(=O)[nH]c4=O)O[C@@H]3CO)O2)c(=O)nc1N
21	< 10	< 10	< 10	–	–	–	–	11	Cc1cn([C@H]2C[C@H](OP(=O)(O)OC[C@H]3O[C@@H](n4cc(C)c(=O)[nH]c4=O)C[C@@H]3OP(=O)(O)OC[C@H]3O[C@@H](n4cc(C)c(N)nc4=O)C[C@@H]3OP(=O)(O)OC[C@H]3O[C@@H](n4cc(C)c(=O)[nH]c4=O)C[C@@H]3OP(=O)(O)OC[C@H]3O[C@@H](n4cc(C)c(N)nc4=O)C[C@@H]3OP(=O)(O)OC[C@H]3O[C@@H](n4cc(C)c(=O)[nH]c4=O)C[C@@H]3OP(=O)(O)OC[C@H]3O[C@@H](c4cn(-c5ccc(C(=O)O)cc5)nn4)C[C@@H]3OP(=O)(O)OC[C@H]3O[C@@H](n4cc(C)c(=O)[nH]c4=O)C[C@@H]3OP(=O)(O)OC[C@H]3O[C@@H](n4cc(C)c(N)nc4=O)C[C@@H]3OP(=O)(O)OC[C@H]3O[C@@H](n4cc(C)c(=O)[nH]c4=O)C[C@@H]3OP(=O)(O)OC[C@H]3O[C@@H](n4cc(C)c(=O)[nH]c4=O)C[C@@H]3OP(=O)(O)OC[C@H]3O[C@@H](n4cc(C)c(=O)[nH]c4=O)C[C@@H]3OP(=O)(O)OC[C@H]3O[C@@H](n4cc(C)c(=O)[nH]c4=O)C[C@@H]3OP(=O)(O)OC[C@H]3O[C@@H](n4cc(C)c(=O)[nH]c4=O)C[C@@H]3O)[C@@H](COP(=O)(O)O[C@H]3C[C@H](n4cc(C)c(=O)[nH]c4=O)O[C@@H]3CO)O2)c(=O)nc1N
22	15	< 10	< 10	–	–	–	–	–	Cc1cn([C@H]2C[C@H](OP(=O)(O)OC[C@H]3O[C@@H](n4cc(C)c(=O)[nH]c4=O)C[C@@H]3OP(=O)(O)OC[C@H]3O[C@@H](n4cc(C)c(N)nc4=O)C[C@@H]3OP(=O)(O)OC[C@H]3O[C@@H](n4cc(C)c(=O)[nH]c4=O)C[C@@H]3OP(=O)(O)OC[C@H]3O[C@@H](n4cc(C)c(N)nc4=O)C[C@@H]3OP(=O)(O)OC[C@H]3O[C@@H](n4cc(C)c(=O)[nH]c4=O)C[C@@H]3OP(=O)(O)OC[C@H]3O[C@@H](c4cn(-c5cccc(C(=O)O)c5)nn4)C[C@@H]3OP(=O)(O)OC[C@H]3O[C@@H](n4cc(C)c(=O)[nH]c4=O)C[C@@H]3OP(=O)(O)OC[C@H]3O[C@@H](n4cc(C)c(N)nc4=O)C[C@@H]3OP(=O)(O)OC[C@H]3O[C@@H](n4cc(C)c(=O)[nH]c4=O)C[C@@H]3OP(=O)(O)OC[C@H]3O[C@@H](n4cc(C)c(=O)[nH]c4=O)C[C@@H]3OP(=O)(O)OC[C@H]3O[C@@H](n4cc(C)c(=O)[nH]c4=O)C[C@@H]3OP(=O)(O)OC[C@H]3O[C@@H](n4cc(C)c(=O)[nH]c4=O)C[C@@H]3OP(=O)(O)OC[C@H]3O[C@@H](n4cc(C)c(=O)[nH]c4=O)C[C@@H]3O)[C@@H](COP(=O)(O)O[C@H]3C[C@H](n4cc(C)c(=O)[nH]c4=O)O[C@@H]3CO)O2)c(=O)nc1N
25	17	20	44	28	21	22	45	–	Cc1cn([C@H]2C[C@H](OP(=O)(O)OC[C@H]3O[C@@H](n4cc(C)c(=O)[nH]c4=O)C[C@@H]3OP(=O)(O)OC[C@H]3O[C@@H](n4cc(C)c(N)nc4=O)C[C@@H]3OP(=O)(O)OC[C@H]3O[C@@H](n4cc(C)c(=O)[nH]c4=O)C[C@@H]3OP(=O)(O)OC[C@H]3O[C@@H](n4cc(C)c(N)nc4=O)C[C@@H]3OP(=O)(O)OC[C@H]3O[C@@H](n4cc(C)c(=O)[nH]c4=O)C[C@@H]3OP(=O)(O)OC[C@H]3O[C@@H](n4cc(C)c(=O)[nH]c4=O)C[C@@H]3OP(=O)(O)OC[C@H]3O[C@@H](n4cc(C)c(=O)[nH]c4=O)C[C@@H]3OP(=O)(O)OC[C@H]3O[C@@H](n4cc(C)c(N)nc4=O)C[C@@H]3OP(=O)(O)OC[C@H]3O[C@@H](n4cc(C)c(=O)[nH]c4=O)C[C@@H]3OP(=O)(O)OC[C@H]3O[C@@H](n4cc(C)c(=O)[nH]c4=O)C[C@@H]3OP(=O)(O)OC[C@H]3O[C@@H](n4cc(C)c(=O)[nH]c4=O)C[C@@H]3OP(=O)(O)OC[C@H]3O[C@@H](n4cc(C)c(=O)[nH]c4=O)C[C@@H]3OP(=O)(O)OC[C@H]3O[C@@H](n4cc(C)c(=O)[nH]c4=O)C[C@@H]3O)[C@@H](COP(=O)(O)O[C@H]3C[C@H](n4cc(C)c(=O)[nH]c4=O)O[C@@H]3CO)O2)c(=O)nc1N
